Measurements: article PMC3227549 (Journal of natural products, 2010)
Entries after “also recorded” stand apart in the source; their conditions may differ.

Assays:
[1] = test system: Neuro-2a mouse neuroblastoma cells; test: Cytotoxicity to Neuro-2a mouse neuroblastoma cells; format: cell-based
[2] = test system: spontaneous Ca2+ oscillations in neocortical neurons; test: Suppression of spontaneous Ca2+ oscillations; format: cell-based, mouse
brine shrimp = test: Brine shrimp toxicity assay; format: in vivo; details: pure compound
[3] = test system: voltage gated sodium channel (VGSC); test: Sodium influx / activation of VGSC in neocortical neurons; format: cell-based; details: mouse neocortical neurons
How it was run: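 Primary neocortical neurons from embryonic day 16 Swiss-Webster mice were trypsin-dissociated, given 10 μM cytosine arabinoside on day 2, then Neurobasal/B-27 serum-free medium, and used at DIV 8–13. Cells were loaded for 1 h at 37 °C with 10 μM SBFI-AM and 0.02% Pluronic F-127, then washed in Locke's buffer. Ex 340/380 nm, em 505 nm, read every 5 s, with 60 s baseline before test compound addition. EC50 by nonlinear logistic regression.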

[4] = test system: H-460 human lung adenocarcinoma cells; test: Cytotoxicity to H-460 human lung adenocarcinoma cells; format: cell-based
[5] = test system: voltage gated sodium channel (VGSC); details: cited from earlier work
[6] = test system: site 2 of the mammalian VGSC; details: cited from earlier work

| SMILES | Neuro-2a (IC50 μM) [1] | suppressed spontaneous Ca2+ oscillations, EC50 [2] | LC50 in the brine shrimp toxicity assay (brine shrimp) | stimulated sodium influx, EC50 [3] | H-460 (IC50 μM) [4] | kind of agonism in stimulation of sodium influx in neocortical neurons [5] | inhibition of binding of [3H]batrachotoxin to site 2 of the mammalian VGSC [6] |
| --- | --- | --- | --- | --- | --- | --- | --- |
| CCC[C@@H](C)[C@H](O)[C@H](C)[C@@H](O)[C@@H](C)[C@H](Cc1nc(C2=N[C@@](C)(C3=N[C@@](C)(C(=O)N[C@H]([C@@H](O)[C@@H](C)C(=O)OCC)[C@@H](C)CC)CS3)CS2)cs1)OC [Compound 3, hoiamide C] | Inactive | no significant effects; also recorded: no significant pharmacological activity | 1.3 µM | no significant effects; also recorded: no significant pharmacological activity | Inactive | – | – |
| CCC[C@@H](C)[C@H](O)[C@H](C)[C@H]1OC(=O)[C@H]([C@@H](C)O)NC(=O)[C@H](C(C)C)OC(=O)[C@H](C)[C@H](O)[C@H]([C@@H](C)CC)NC(=O)[C@@]2(C)CSC(=N2)[C@@]2(C)CSC(=N2)c2csc(n2)C[C@H](OC)[C@@H]1C [Compound 1, hoiamide A] | – | – | – | – | – | partial agonist | inhibits the binding |
| CCC[C@@H](C)[C@H](O)[C@H](C)[C@H]1OC(=O)[C@H]([C@@H](C)O)NC(=O)[C@H]([C@@H](C)CC)OC(=O)[C@H](C)[C@H](O)[C@H]([C@@H](C)CC)NC(=O)[C@@]2(C)CSC(=N2)[C@@]2(C)CSC(=N2)c2csc(n2)C[C@H](OC)[C@@H]1C [Compound 2, hoiamide B] | Inactive | – | – | – | – | – | – |
